{
  "source": "paper PMC3567311",
  "about": "(ACS chemical biology, 2012)",
  "key": {"Kvβ1 [1]": {"molecular_target": "T1, Kvβ1 (Rattus norvegicus, UniProt P63144, C7A)", "T1 sequence (P63144 whole entry C7A)": "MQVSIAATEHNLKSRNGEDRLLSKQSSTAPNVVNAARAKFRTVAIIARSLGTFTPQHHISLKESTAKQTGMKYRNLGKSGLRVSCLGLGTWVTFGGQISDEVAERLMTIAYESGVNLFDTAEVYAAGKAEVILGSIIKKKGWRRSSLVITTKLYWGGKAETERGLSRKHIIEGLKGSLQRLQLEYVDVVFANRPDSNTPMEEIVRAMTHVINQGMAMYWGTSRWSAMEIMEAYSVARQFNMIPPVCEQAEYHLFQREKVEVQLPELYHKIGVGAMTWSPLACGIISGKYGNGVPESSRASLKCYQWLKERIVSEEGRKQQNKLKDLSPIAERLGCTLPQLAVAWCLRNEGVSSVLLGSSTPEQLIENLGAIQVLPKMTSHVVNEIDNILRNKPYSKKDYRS", "T1 sequence (P10499 whole entry partner)": "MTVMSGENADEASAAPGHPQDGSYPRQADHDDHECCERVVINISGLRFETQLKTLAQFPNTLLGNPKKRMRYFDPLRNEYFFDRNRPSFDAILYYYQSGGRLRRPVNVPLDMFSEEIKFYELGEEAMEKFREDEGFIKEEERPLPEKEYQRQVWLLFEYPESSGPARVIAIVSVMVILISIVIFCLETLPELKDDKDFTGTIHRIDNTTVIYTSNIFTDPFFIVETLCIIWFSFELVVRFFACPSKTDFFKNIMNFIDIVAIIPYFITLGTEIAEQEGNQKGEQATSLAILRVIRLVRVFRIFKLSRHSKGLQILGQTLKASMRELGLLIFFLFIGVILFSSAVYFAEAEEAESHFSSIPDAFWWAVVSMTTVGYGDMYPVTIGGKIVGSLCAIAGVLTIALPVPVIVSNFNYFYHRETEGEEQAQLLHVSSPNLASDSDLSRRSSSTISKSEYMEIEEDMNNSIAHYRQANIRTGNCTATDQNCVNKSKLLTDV", "assay": "inside-out patch clamp dose-response", "format": "cell-based"}, "Kvβ2 [2]": {"molecular_target": "T2, Kvβ2 (Rattus norvegicus, UniProt P62483, W272A)", "T2 sequence (P62483 36-361 W272A)": "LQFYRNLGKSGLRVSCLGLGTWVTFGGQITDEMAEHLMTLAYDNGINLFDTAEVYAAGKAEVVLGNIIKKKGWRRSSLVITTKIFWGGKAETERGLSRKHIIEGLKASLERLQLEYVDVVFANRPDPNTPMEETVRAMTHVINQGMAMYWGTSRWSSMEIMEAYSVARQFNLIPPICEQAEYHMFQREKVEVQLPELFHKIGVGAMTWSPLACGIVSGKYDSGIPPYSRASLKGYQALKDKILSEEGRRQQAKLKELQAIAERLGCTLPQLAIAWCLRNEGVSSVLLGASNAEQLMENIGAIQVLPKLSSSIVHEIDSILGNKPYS", "assay": "scintillation proximity assay, competition with 3H-cortisone", "conditions": "read-out: % reduction of cortisone binding at 250 μM"}, "Kvβ2 [3]": {"molecular_target": "T2, Kvβ2", "assay": "scintillation proximity assay, competition with 3H-cortisone", "conditions": "read-out: % reduction of cortisone binding at 250 μM", "remark": "listed apart in the source"}, "Kvβ2 [4]": {"molecular_target": "T2, Kvβ2", "format": "binding"}, "Kvβ1 [5]": {"molecular_target": "T1, Kvβ1", "assay": "inside-out patch clamp dose-response", "format": "cell-based", "procedure,_shortened": "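Inside-out patches from Xenopus oocytes injected with mixed mRNAs of rat Kv1.1 and rat Kvβ1 (Cys7→Ala), or with a Kvβ1-Kv1.1 fused chimera. Currents elicited by stepping from −80 mV to +60 mV for 400 ms. Test compound was dissolved in DMSO, diluted into internal buffer (final 1% DMSO) and perfused at several concentrations. ΔIss = rise in steady-state current as a fraction of initial inactivating current. EC50 taken from the dose-response curve.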", "remark": "listed apart in the source"}},
  "note": "Read-outs that look alike come from different tables or passages of the source.",
  "data": [
    {"compound": "CC(=O)OCC(=O)[C@@]1(O)CC[C@H]2[C@@H]3CCC4=CC(=O)CC[C@]4(C)[C@H]3C(=O)C[C@@]21C", "note": "[cortisone 21-acetate]", "values": [
      {"measurement": "EC50", "setting": "Kvβ1 [1]", "result": "9 ± 1.1", "unit": "µM"},
      {"measurement": "inhibition at 250 µM", "setting": "Kvβ2 [2]", "result": "95 ± 0.2", "unit": "%"}
    ]},
    {"compound": "CCC(=O)O[C@]1(C(=O)SCF)[C@H](C)C[C@H]2[C@@H]3C[C@H](F)C4=CC(=O)C=C[C@]4(C)[C@@]3(F)[C@@H](O)C[C@@]21C", "note": "[fluticasone propionate]", "values": [
      {"measurement": "EC50", "setting": "Kvβ1 [1]", "result": "0.037 ± 0.0011", "unit": "µM"},
      {"measurement": "inhibition at 250 µM", "setting": "Kvβ2 [3]", "result": "98 ± 0.1", "unit": "%"}
    ]},
    {"compound": "C[C@]12CCC(=O)C=C1CC[C@@H]1[C@@H]2C(=O)C[C@@]2(C)[C@H]1CC[C@]2(O)C(=O)CO", "note": "[cortisone]", "values": [
      {"measurement": "Ki", "setting": "Kvβ2 [4]", "result": "30 ± 10", "unit": "µM"},
      {"measurement": "EC50", "setting": "Kvβ1 [5]", "result": 46, "unit": "µM"}
    ]}
  ]
}
